ChEMBL document CHEMBL1811913, “Trimethoxy-chalcone derivatives inhibit growth of Leishmania braziliensis: synthesis, biological evaluation, molecular modeling and structure-activity relationship (SAR)” (Bioorg Med Chem, 2011)
Activity calls are given as the source filed them. The rule behind the calls is not given here.

Experiments:
[1] = Cytotoxicity against african green monkey Vero cells after 72 hrs; type: cell-based; conditions: chlorocebus sabaeus
[2] = tested on: Leishmania braziliensis; test: Antileishmanial activity against promastigotes form of Leishmania braziliensis MHOM/BR/75/M2904 after 72 hrs; type: functional; conditions: MHOM/BR/75/M2904, 72 h
Outline: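 5.0 × 10^6 promastigotes/mL were exposed to 500, 100, 50, 25, 10, 5 and 1 (DMSO ≤1% final) at 28 °C for 72 h, and living parasites were counted in a Neubauer chamber. IC50 came from linear regression, mean ± standard error of three independent experiments.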

[3] = Selectivity index, ratio of CC50 for african green monkey Vero cells to IC50 for promastigotes form of Leishmania braziliensis MHOM/BR/75/M2904; type: functional
[4] = tested on: Vero; test: Cytotoxicity against african green monkey Vero cells at 50 uM after 72 hrs; type: cell-based; conditions: chlorocebus sabaeus
[5] = tested on: Leishmania braziliensis; test: Antileishmanial activity against promastigotes form of Leishmania braziliensis MHOM/BR/75/M2904 at 50 uM after 72 hrs; type: functional
[6] = target: T1, Nitric oxide synthase, inducible (Mus musculus) (UniProt P29477); test: Inhibition of iNOS-mediated LPS-induced nitric oxide production in mouse RAW264.7 cells; type: cell-based
T1 sequence (whole entry): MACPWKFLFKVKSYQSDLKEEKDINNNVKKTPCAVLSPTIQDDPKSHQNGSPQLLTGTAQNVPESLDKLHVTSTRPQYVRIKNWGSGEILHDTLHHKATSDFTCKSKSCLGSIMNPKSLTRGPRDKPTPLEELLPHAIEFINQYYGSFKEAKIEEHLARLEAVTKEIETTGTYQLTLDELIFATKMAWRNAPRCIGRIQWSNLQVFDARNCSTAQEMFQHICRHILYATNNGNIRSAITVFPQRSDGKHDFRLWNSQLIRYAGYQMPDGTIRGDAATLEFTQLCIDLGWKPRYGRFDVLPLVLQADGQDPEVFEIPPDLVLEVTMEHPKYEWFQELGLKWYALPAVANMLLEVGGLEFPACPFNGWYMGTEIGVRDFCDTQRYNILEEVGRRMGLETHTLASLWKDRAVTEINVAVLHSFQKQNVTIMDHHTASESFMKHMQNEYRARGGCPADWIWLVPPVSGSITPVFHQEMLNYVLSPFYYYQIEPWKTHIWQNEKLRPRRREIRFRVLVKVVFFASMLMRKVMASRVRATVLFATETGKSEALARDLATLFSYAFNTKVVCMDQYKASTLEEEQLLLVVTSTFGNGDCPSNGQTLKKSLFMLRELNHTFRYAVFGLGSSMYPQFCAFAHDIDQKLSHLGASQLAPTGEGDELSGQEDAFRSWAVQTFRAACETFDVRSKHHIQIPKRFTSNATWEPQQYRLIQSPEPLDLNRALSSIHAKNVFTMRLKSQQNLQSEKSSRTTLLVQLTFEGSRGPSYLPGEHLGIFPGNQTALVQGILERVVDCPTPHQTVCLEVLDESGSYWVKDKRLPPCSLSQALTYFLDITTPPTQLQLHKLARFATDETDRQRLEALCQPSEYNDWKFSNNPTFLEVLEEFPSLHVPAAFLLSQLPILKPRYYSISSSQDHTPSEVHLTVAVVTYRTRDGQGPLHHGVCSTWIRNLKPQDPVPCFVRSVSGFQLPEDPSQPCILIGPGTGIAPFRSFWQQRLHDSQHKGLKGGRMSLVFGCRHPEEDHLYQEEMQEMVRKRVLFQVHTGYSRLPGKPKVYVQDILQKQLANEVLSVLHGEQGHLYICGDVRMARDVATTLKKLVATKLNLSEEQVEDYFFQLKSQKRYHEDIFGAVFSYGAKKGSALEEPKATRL

Structure (SMILES)	CC50 at 72 h [1] [µM]	IC50 [2] [µM]	Ratio CC50/IC50 [3]	Activity [4]	inhibition [5]	inhibition [6]
COc1cc(OC)c(C(=O)/C=C/c2cccc(Cl)c2)cc1OC	382	15.4	24.8			
COc1cc(OC)c(C(=O)/C=C/c2ccccc2)cc1OC	392	12.8	30.6			
COc1cc(OC)c(C(=O)/C=C/c2ccc(Cl)cc2)cc1OC	279	29.7	9.4			
N=C(N)c1ccc(OCCCCCOc2ccc(C(=N)N)cc2)cc1 [PENTAMIDINE]		6				
COc1cc(O)c(C(=O)/C=C/c2cccc(Cl)c2)c(OC)c1	341	194	1.8			
COc1cc(OC)c(C(=O)/C=C/c2ccc3c(c2)OCO3)c(OC)c1				Non-toxic	inactive	
COc1cc(OC)c(C(=O)/C=C/c2ccccc2Cl)cc1OC				Non-toxic	inactive	
COc1cccc(/C=C/C(=O)c2cc(OC)c(OC)cc2OC)c1	295	14	21.1			
COc1cc(OC)c(C(=O)/C=C/c2ccc(Cl)c(Cl)c2)cc1OC	906	148	6.1			
COc1cc(OC)c(C(=O)/C=C/c2ccccc2Cl)c(OC)c1						Active
